The text below walks through data of article PMC10979821 (Current pharmaceutical design, 2023).

Entries after “also recorded” stand apart in the source; their conditions may differ. Where two headings read alike, the source gives them in different places. Where only a bound is given, the exact number is not on record here.

A short description of data set [1]: Serum pharmacokinetics of THC and metabolites after inhaled or i.p. THC. In kind it is in vivo, female Sprague Dawley rats.
The conditions of data set [2]: cited from earlier work.
The test system of data set [3] is female Sprague Dawley rats. In words: Locomotor activity in OpenField arena after i.p. or inhaled THC. The format is in vivo, rat. The following applies: for vertical plane entries (rearing), total: 45 minute session. A digest of the protocol: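 Separate cohort of adult female rats (n=15): habituation session, then five vehicle or THC days, each 3 days apart. Dosing was 2 mg/kg i.p., or 10 min vapour exposure (0.25 mL of 40 or 160 mg/mL; 0.19 or 0.76 mg/kg). Rats entered the arena immediately for 45 min, n=10–15 per group. Analysis: two-way RM ANOVA (time × treatment), Sidak or Tukey post hoc.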

Data set [4] deals with rodents. The following applies: i.p. injected THC; cited from earlier work.
For data set [5] the following is noted: cited from earlier work. The source holds these as a separate data set.
Setting [6] is: 0.19 mg/kg vaporized/inhaled THC (0.25 mL of 40 mg/mL, 10 min exposure), serum.
Where [7] appears, read: 0.76 mg/kg vaporized/inhaled THC (0.25 mL of 160 mg/mL, 10 min exposure), serum.
The mark [8] stands for this setting: 2 mg/kg THC i.p., serum, female Sprague Dawley rats.
Setting [9] is: female, Sprague Dawley, rat, serum, inhaled or intranasal, 0.19 mg/kg.
Setting [10] is: female, Sprague Dawley, rat, serum, inhaled or intranasal, 0.76 mg/kg.
Where [11] appears, read: female, Sprague Dawley, rat, serum, ip, 2 mg/kg.

As usually defined, the Tmax is the time at which the peak concentration occurs. Regarding “11-hydroxy-delta-9-tetrahydrocannabinol [11-OH-THC]”, the Tmax in data set [1] (0.19 mg/kg vaporized THC, time after conclusion of inhalation) came to 5 min; in data set [1] (0.76 mg/kg vaporized THC, time after conclusion of inhalation), 5 min; in data set [1] (2 mg/kg THC i.p., time post-injection) it was 20 min. In addition, the “Cmax (maximum serum concentration)” value worked out at 14.4 ± 1.4 ng/mL in data set [1] (setting [6]), 35.6 ± 7.4 ng/mL in data set [1] (setting [7]) and 84.2 ± 19.3 ng/mL in data set [1] (setting [8]). Besides, the “metabolite level relative to THC” value in data set [2] (human, acute inhalation, % of THC) is “up to 30%”.
Broadly, the AUC(0-inf) is total exposure, with the tail of the curve extrapolated. One may read the CL/F as the apparent clearance, not corrected for the fraction that reaches the circulation. Broadly, the Cmax is the highest concentration seen after dosing. For orientation: Vd/F means the apparent distribution volume after extravascular dosing. What is called half-life is how long it takes for the measured level to halve. With `CCCCCc1cc(O)c2c(c1)OC(C)(C)[C@@H]1CCC(C)=C[C@@H]21` [THC, delta-9-tetrahydrocannabinol], the “Vss (volume of distribution at steady state)” value in data set [1] (0.19 mg/kg vaporized) is given as 8.6 L/kg. Also, in data set [1] (0.76 mg/kg vaporized), the “Vss (volume of distribution at steady state)” value was 24.4 L/kg. In data set [1] (setting [9]), the AUC(0-inf) amounted to 87 ng·h/mL, the CL/F was 38.3 mL/min/kg, the peak concentration (Cmax) came to 43.3 ng/mL and the Tmax is 10 min. Further, in data set [1] (setting [9]), the Vd/F is 7.4 L/kg, the half-life is 132 min and the k el is 8.33e-05 s⁻¹. In data set [1] (setting [10]), the area under the curve AUC(0-inf) came to 94.4 ng·h/mL, the CL/F was 142 mL/min/kg, the Cmax came out at 71.6 ng/mL and the Tmax is 5 min. Also, in data set [1] (setting [10]), the Vd/F is 33 L/kg, the half-life was 162 min and the k el is 8.33e-05 s⁻¹. Further, in data set [1] (setting [11]), the total exposure AUC(0-inf) was 364 ng·h/mL, the apparent clearance CL/F is 91.7 mL/min/kg, the Cmax came out at 108 ng/mL and the Tmax is 10 min. In data set [1] (setting [11]), the Vd/F amounted to 26.9 L/kg, the half-life was 204 min and the k el is 5.56e-05 s⁻¹. Also, the “fold-change of Cmax values” in data set [1] (increasing inhaled THC dose from 0.19 mg/kg to 0.76 mg/kg) came to 1.6 fold. Moreover, the “vertical plane entries (rearing), total” value in data set [3] (0.19 mg/kg INH THC vs vehicle) is “Significantly reduced; also recorded: significantly decreased; also recorded: reduced rearing activity”. In data set [3] (0.76 mg/kg inhaled THC vs vehicle, at 20 minutes), the floor plane distance entry is “significantly higher; also recorded: slightly heightened locomotion”. In addition, the “horizontal distance traveled or altered thigmotaxis” value in data set [3] (0.76 mg/kg inhaled THC, over a 45-minute period) is reported as “minimal effect”. Further, the center distance travelled entry in data set [3] (0.76 mg/kg vaporized THC vs vehicle, at 20 minutes) is “significantly higher; also recorded: increased center distance travelled”. Moreover, the “vertical plane entries (rearing), total” value in data set [3] (2 mg/kg i.p. THC vs vehicle) is reported as “Significantly reduced; also recorded: significant reduction; also recorded: reduced rearing activity”. In addition, the “margin distance, post-hoc comparisons” value in data set [3] (vaporized THC 0.19 or 0.76 mg/kg vs vehicle) is “no significant post-hoc comparisons”. In data set [4], the “dose at which horizontal locomotion is affected” value is reported as ≥ 15 mg/kg. Moreover, the “plasma concentration Cmax” value in data set [2] (human clinical study at a similar dose) is given as 73.81 ± 63.09 ng/mL. Also, the “plasma Cmax values across individual subjects” value in data set [2] (human, 6 subjects given the same dose of THC under the same regime) was 70 to 280 ng/mL. In addition, the “mean Cmax of THC” value in data set [2] (human, acute THC inhalation, whole blood, lowest mean across studies) is 4 ng/mL. For the same molecule, the “mean Cmax ranges in clinical studies” value in data set [2] (human, smoked or vaped cannabis at similar doses) was 4 to 162 ng/mL. For the same molecule, in data set [5] (after THC inhalation in males, ref 35 (Hložek et al.)), the “time of peak THC brain levels” value was 15 min. Further, the “mean Cmax levels of THC” value in data set [5] (female Sprague Dawley rats, 5 minutes post-30 minute inhalation of 200 mg/mL THC) was 303 ng/mL. Further, the “time of peak THC brain levels” value in data set [5] (ref 26 (Baglot et al.)) was 30 min.
Take `CCCCCc1cc(O)c2c(c1)OC(C)(C)C1CCC(C(=O)O)=CC21` (stereo not shown) [THC-COOH, 11-nor-9-carboxy-delta-9-tetrahydrocannabinol]: the “Cmax (maximum serum concentration)” value in data set [1] (setting [6]) was 20.9 ± 4.1 ng/mL; in data set [1] (setting [7]) it was 19.9 ± 2.2 ng/mL; in data set [1] (setting [8]) it was 87.0 ± 21.8 ng/mL. In addition, the “time detectable in the bloodstream after administration” value in data set [2] (humans) is ≥ 7 days.
